Screening data as filed in PubChem.
This is a sample that favours compounds with a hit; in the whole collection about 4% have one here.
KCNK9 inh – human KCNK9 channel inhibition. Q9NPC2. HEK293 KCNK9, FluxOR thallium flux fluorescence; hits give low values. B-score at 10 µM. 310,000 compounds, 1.2% hits. AID 488922;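 active = ratio B-score over 3 SD below the library mean, with starting fluorescence within 5 SD of its mean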;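 also: negative B-score means less thallium flux so channel inhibition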
Target sequence (Q9NPC2 whole entry, looked up): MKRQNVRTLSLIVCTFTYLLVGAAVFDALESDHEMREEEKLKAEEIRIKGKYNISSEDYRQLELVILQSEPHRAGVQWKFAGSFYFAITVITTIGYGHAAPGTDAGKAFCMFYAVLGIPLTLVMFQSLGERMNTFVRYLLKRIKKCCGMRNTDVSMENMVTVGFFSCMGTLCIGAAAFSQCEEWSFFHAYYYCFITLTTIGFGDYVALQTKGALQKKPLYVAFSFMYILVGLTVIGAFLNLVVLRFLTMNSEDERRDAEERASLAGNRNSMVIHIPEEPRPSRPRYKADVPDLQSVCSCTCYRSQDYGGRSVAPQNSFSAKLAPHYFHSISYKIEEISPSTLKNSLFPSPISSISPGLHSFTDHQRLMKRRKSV
hERG protect – shields human hERG channel from block by proarrhythmic agents; activation (rescue from dofetilide block), less the hit threshold, % at 10 µM; CHO-hERG, FluxOR thallium flux, dofetilide IC70 present; 310,000 compounds, 0.51% hits; Q12809;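 active = activation above the mean of controls blocked by dofetilide plus 5 SD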;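 also: thallium influx through hERG after potassium depolarization seen as dye fluorescence rise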
PHOSPHO1 block – inhibitors of human PHOSPHO1 phosphatase; Q8TCT1; recombinant PHOSPHO1, absorbance phosphatase assay; 290,000 compounds, 1.1% hits; inhibition, % at 13.3 µM; in the data active = inhibition above about 60%
KCNQ1 block – inhibitors of human KCNQ1 potassium channel; CHO-K1 KCNQ1, FluxOR thallium flux fluorescence; hits give high values; B-score at 10 µM; AID 2642; 310,000 compounds, 1.3% hits;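 active = compounds whose thallium flux B-score, printed positive for inhibition, exceeds three library SD while starting fluorescence stays within three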;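 also: channel opened by potassium depolarization with thallium stimulus after 20 min compound exposure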
KCNK3 block – human KCNK3 channel inhibition, primary screen; B-score at 10 µM; CHO-KCNK3 thallium flux, FluxOR fluorescence; hits give low values; 340,000 compounds, 0.84% hits; O14649;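 active = B-score under library mean minus 4 SD, starting fluorescence ratio at most library mean plus 5 SD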;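 also: more negative B-score means stronger inhibition of thallium flux through KCNK3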
KCNQ1 pot – potentiates or activates the human KCNQ1 potassium channel | CHO-K1 KCNQ1, thallium flux FluxOR fluorescence; hits give high values | B-score at 10 µM | 310,000 compounds, 0.35% hits;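 active = fluorescence ratio B-score, a plate-corrected score, at least three library SD, with initial intensity B-score within 5 SD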
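Assay system: stable KCNQ1 CHO-K1 line; medium: assay buffer, equal DMSO in all wells; timing: 90 min dye loading and 20 min compound exposure, both at room temperature; technique: kinetic FluxOR thallium fluorescence, 10-s 1-Hz baseline, 110-s post-stimulus read; read-out basis: B score of baseline-normalized fluorescence ratio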
KCNK3 confirm – human KCNK3 channel inhibition, confirmation assay; CHO-KCNK3 thallium flux, FluxOR fluorescence; 0% buffer, 100% carvedilol maximal block; 2,400 compounds, 99% hits; ratio percent of control, % at 10 µM; shares compounds with KCNK3 block;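 active = ratio percent of control, averaged over triplicates, above buffer control mean plus 5 SD, cut at about 64% in these data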;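 also: ratio is the fluorescence rise from min to max over baseline after thallium stimulus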
KCNK3 uninduced – counter-screen for KCNK3 inhibitors: effect in non-induced cells; shares compounds with KCNK3 block; non-induced KCNK3 parental cells, FluxOR thallium flux; hits give low values; thallium flux ratio (lower = more inhibition) at 10 µM; 2,400 compounds, 40% hits;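 active = thallium flux ratio, averaged over three wells, more than 5 SD below the buffer control mean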;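 also: host cells are CHO cells without KCNK3 induction; ratio is peak minus trough fluorescence over baseline then normalized to buffer controls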
* = called active by the depositor; i = inactive; . = no result shown.

SMILES | KCNK9 inh | hERG protect | PHOSPHO1 block | KCNQ1 block | KCNK3 block | KCNQ1 pot | KCNK3 confirm | KCNK3 uninduced
CCOC(=O)C1=C(C)N=c2s/c(=C/c3cccc([N+](=O)[O-])c3O)c(=O)n2C1c1ccccc1 (configuration not stated) | i | -28 | -124 | 13* | -12* | i | 124* | 0.1*
O=C1/C(=N\O)Cc2ccccc21 | i | -4 | 19 | i | i | i | . | .
Cc1cc2c(=O)n(Cc3ccco3)c(SCC(=O)c3ccc(Cl)s3)nc2s1 | -6.7* | -21 | 22 | i | -9.7* | i | 108* | i
CC(C)(C)c1cc(C(=O)NNc2cc(C(F)(F)F)ccc2Cl)n(Cc2ccccc2)n1 | i | -10 | -1 | 8* | -19* | i | 139* | 0.13*
Cc1cc(C)c2nc(-c3cccnc3)cc(C(=O)NC(C)c3cnn(C)c3C)c2c1 (configuration not stated) | i | -18 | 51 | i | -9.2* | i | 111* | 0.16*
CCOC(=O)CN1C(=O)/C(=C/c2c(F)cccc2Cl)Oc2ccccc21 | -7.8* | -7 | 14 | 6* | -8.8* | i | 123* | i
O=[N+]([O-])C(=C1SCCS1)C(=C(Cl)Cl)N1CCCCC1 | i | -4 | -17 | i | -11* | i | 105* | i
CCOc1ccccc1N1C(=O)c2ccc(C(=O)O)cc2C1=O | i | -6 | -9 | i | i | i | . | .
Cn1nnc(-c2ccc(OCc3ccccc3F)cc2)n1 | i | -3 | 0 | i | i | i | . | .
O=C(CN1C(=O)NC2(CCc3ccccc32)C1=O)NCc1ccccc1Cl (configuration not stated) | . | . | . | . | i | . | . | .
COc1ccc([C@H]2CC(=O)C=C(c3cccc(Cl)c3)C2)cc1OC | . | . | . | . | i | . | . | .
COc1ccc(-c2csc3ncnc(N4CCN(c5ccccc5[N+](=O)[O-])CC4)c23)cc1 | i | -16 | 21 | 8* | -8.7* | i | 97* | i
COc1cc(C2C(C#N)=C(N)Oc3cc(O)ccc32)cc2c1OCO2 (configuration not stated) | i | -10 | 12 | i | i | i | . | .
O=C(c1ccc2c(=O)n(Cc3ccco3)c(=S)[nH]c2c1)N1CCN(Cc2ccccc2)CC1 | i | -16 | 39 | i | i | i | . | .
COC(=O)c1cc(S(=O)(=O)NCc2ccc(F)cc2)cn1C | i | -6 | 18 | i | i | i | . | .
Cc1cc(=O)c2ccc(Cl)cc2[nH]1 | i | -7 | 11 | i | i | i | . | .
CCc1ccc2[nH]c(=O)c(CN(Cc3ccc4c(c3)OCO4)Cc3nnnn3C3CCCC3)cc2c1 | i | -4 | 4 | i | -8.7* | i | 128* | 0.13*
Oc1cnc2ccccc2c1CN1CCOCC1 | i | -2 | 6 | i | -8.9* | i | 82* | i
O=C(c1ccccc1OCc1ccc(Cl)cc1)N1CCN(c2ccccn2)CC1 | i | -18 | . | i | -9* | i | 119* | i
COc1ccc(CN2CCCC(CO)(Cc3ccc(F)cc3F)C2)cc1 (configuration not stated) | i | -3 | 4 | i | i | i | . | .
C=CCN1C=C/C(=C\C=C(C#N)C#N)c2ccccc21 | i | -8 | -1 | i | i | i | . | .
COc1ccc(N=Cc2c(O)c3ccccc3n2C(C)=O)cc1 | i | -17 | 24 | i | -13* | i | 143* | 0.098*
COc1ccc(/C=C/C(=O)OCc2cccc([N+](=O)[O-])c2)cc1 | i | -24 | 6 | i | -9.6* | i | 95* | 0.14*
Cn1ncc2c(Nc3ccccc3Br)ncnc21 | i | -4 | 11 | i | i | i | . | .
